FN deposition inh: fibronectin deposition inhibition. AH1F fibroblasts, Alexa488-fibronectin deposition fluorescence, overnight. inhibition, % at 12.6 µM. actives 0.086% (n = 350,000). AID 743247;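 active = mean inhibition across replicates of 30% or more, regardless of how many single replicates reach that level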;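 also: positive control wells lacked labelled fibronectin entirely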
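Assay system: AH1F fibroblasts assembling fluorescent fibronectin matrix; Amount: 10000 AH1F cells per well; Buffer or medium: DMEM, 2% serum; Probe or stimulus: Alexa488-fibronectin, 24 nM final in well; Doses: single compound dose, delivered by pin transfer; Incubation: 1 h adhesion, overnight exposure; Measured by: fluorescence 485/525 nm; Read-out: fibronectin deposition inhibition.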
F508del corr: correctors of CFTR F508del function in bronchial epithelial cells | CFBE cells, YFP halide quenching; stimulated with forskolin plus potentiator P3; % fluorescence drop versus neutral controls | activity (quench increase), % at 7.58 µM | actives 0.36% (n = 350,000);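 active = mean added fluorescence quench of at least 8% versus neutral control, with both replicates also reaching 8%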;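 also: cells transiently co-express mutant CFTR-F508del with the halide-sensitive YFP; corrector assay measuring rescue of mutant channel to the surface after 24 h compound exposure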
XiGFP reactiv: reactivates the inactive X chromosome in mouse fibroblasts | XiGFP mouse fibroblasts, % GFP-positive cells imaging, 3 d; cells co-treated with 5-aza-dC sensitizer; scaled so ellipticine positive control = 100% | activation, % at 7.58 µM | actives 0.055% (n = 360,000) | AID 743238;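 active = mean normalized replicate activation at least 10% and every replicate at or above 10%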;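 also: 0% = median of on-plate neutral control wells and 100% = ellipticine 6 µM median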
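Schedule: 3 d treatment, 15 min room-temperature fixation; system: 68-5-11 XiGFP fibroblast line; buffer or medium: DMEM plus 5-aza-dC sensitizer; control set: ellipticine 6 µM positive control; compound: one concentration, pinned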
DENV2 CPE rescue: DENV2-induced cell death inhibition; DENV2-infected cells, cytopathic effect rescue, plate reader; CPE inhibition, % at 9.99 µM; actives 1.7% (n = 350,000); AID 651640; in the data active = CPE inhibition above about 20%, passing the limit was not always enough; tested in BHK-21 cells;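 also: 0% = median of neutral control wells and 100% = median of positive control wells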
Cneo AK release: causes C. neoformans cell lysis; adenylate kinase release luminescence, 4 h; normalised: neutral wells 0, clomiphene wells 100; lysis activity, % at 15 µM; actives 0.2% (n = 360,000); AID 651654;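 active = mean lysis activity across replicates of at least 80%, whatever share of replicates individually reach that level; inactive = mean lysis activity below 80%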
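Schedule: static 4 h at 37 °C with compound, 1 h detection; system: C. neoformans cells; benchmarks: Clomiphene as positive control; buffer or medium: fresh YPD medium; measure: luminescence rise reflecting yeast cell lysis; measured by: luminescent adenylate kinase detection reagent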
PGC1a acetyl inh: modulators of PGC1a acetylation. AID 651687. U2OS PGC1a acetylation, AlphaScreen anti-acetyl-lysine; with virally co-expressed GCN5 acetyltransferase. actives 0.17% (n = 350,000). inhibition, % at 15.6 µM;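 active = every replicate shows inhibition of at least 40%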;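 also: 0% = neutral control wells and 100% = positive control wells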
* = called active by the depositor; ? = inconclusive; · = no result shown. Rows were chosen to be rich in hits. Some 1.9% of all compounds tested hit in one or more screens of this group.

SMILES | FN deposition inh | F508del corr | XiGFP reactiv | DENV2 CPE rescue | Cneo AK release | PGC1a acetyl inh
O=C(CC1CC1)N1[C@H](CO)[C@H]2c3ccccc3N(S(=O)(=O)c3ccccc3)C[C@H]21 | · | 3.5 | 0.0 | -0.7 | 0.7 | -3.8
CC(=O)N[C@@H]1CC[C@@H](CCNC(=O)C2CCC2)O[C@H]1CO | -1.9 | 0.2 | -1.2 | -9.3 | -0.6 | -10.4
COc1ccccc1-c1ccc([C@H]2[C@@H](CO)N3CCCCN(C(=O)NC4CCCC4)C[C@H]23)cc1 | · | -0.9 | 0.0 | 23.2* | -6.6 | -16.6
C[C@@H]1CN([C@@H](C)CO)C(=O)Cc2cc(NC(=O)Cc3cn(C)c4ccccc34)ccc2O[C@H]1CN(C)C(=O)Nc1ccccc1 | · | -0.1 | 0.0 | -5.0 | -4.7 | 7.2
CC=Cc1ccc2n(c1=O)C[C@@H]1[C@@H](CO)[C@H](C(=O)N3CCC(Cc4ccccc4)CC3)N(C)[C@H]21 (mixture of isomers) | · | · | 0.2 | -2.0 | 0.4 | ·
Cc1ccc(S(=O)(=O)Nc2ccc3c(c2)C(=O)N([C@H](C)CO)C[C@@H](C)[C@H](CN(C)C(=O)NC2CCCCC2)O3)cc1 | · | -0.1 | -0.8 | 40.8* | -0.4 | -2.3
CN(CCc1ccccn1)C(=O)CCC1CCCN(C(=O)c2ccc3c(c2)OCCO3)C1 (configuration not stated) | -2.9 | -1.2 | 0.2 | · | · | -3.9
C[C@H]1CN([C@@H](C)CO)C(=O)Cc2cc(NS(C)(=O)=O)ccc2O[C@H]1CN(C)S(=O)(=O)c1ccc(F)cc1 | · | -5.3 | 0.0 | 22.7* | -0.9 | 3.6
Cn1cc(C2=C(c3ccc(Cl)cc3Cl)C(=O)NC2=O)c2ccccc21 | -22.9 | 0.3 | 58.5* | 1.7 | 1.2 | -23.5
CCCNC(=O)Nc1ccc2c(c1)OC[C@H](C)N(Cc1ccc(-c3ccccn3)cc1)C[C@H](C)[C@H](OC)CN(C)C2=O | 16.4 | 1.7 | 0.0 | 6.1 | -0.5 | -2.9
C[C@H](O)C#Cc1ccc([C@H]2[C@H](CO)N3CCCCN(C(=O)c4ccncc4)C[C@@H]23)cc1 | · | 0.1 | 0.4 | -1.0 | 0.7 | -1.9
CCCN1C[C@@H](C)[C@@H](OC)CN(C)C(=O)c2cc(NC(=O)c3cccc(F)c3)ccc2OC[C@@H]1C | -9.0 | 1.8 | -0.1 | 27.4* | -1.4 | 0.1
COc1ccc(-c2cc(-c3ccccc3)c(C#N)c(S(C)=O)n2)cc1 (configuration not stated) | -6.5 | · | · | · | -0.8 | 85.0*
CCC(=O)N1[C@H](CNC(C)=O)[C@@H](c2ccc(-c3cccc(F)c3)cc2)[C@@H]1CO | -11.9 | 0.3 | -0.1 | -1.8 | -4.2 | 0.8
Cc1ccc(/C=N/NC(=O)c2ccc(-n3cnnn3)cc2)cc1 | 8.9 | 1.7 | 0.0 | 32.4* | 1.0 | -2.9
N#C[C@H]1[C@H](c2ccc(C#CC3CCCC3)cc2)[C@H](CO)N1S(=O)(=O)c1ccccc1 | -15.8 | -1.8 | -0.2 | 0.5 | -2.2 | 0.3
CO[C@@H]1CN(C)C(=O)c2ccc(NC(C)=O)cc2OC[C@H](C)N(C(=O)C2CC2)C[C@H]1C | -5.7 | 0.9 | -0.4 | -3.5 | -8.3 | 0.7
O=C(NCC[C@H]1CC[C@@H](NC(=O)C2CCOCC2)[C@H](CO)O1)c1ccc(F)cc1 | 8.3 | 3.9 | 0.0 | ? | -1.9 | -9.3
COc1ccc(NC(=O)Nc2cccc3c2O[C@H](CN(C)Cc2ccc(C(F)(F)F)cc2)[C@@H](C)CN([C@H](C)CO)C3=O)cc1 | · | -1.0 | -1.0 | 22.4* | -5.1 | 0.5
C[C@H](CO)N1C[C@H](C)[C@H](CN(C)S(=O)(=O)c2ccccc2)OCCCC[C@H](C)Oc2ccc(NC(=O)Nc3ccc(F)cc3)cc2C1=O | · | -0.9 | 0.2 | 21.7* | -1.5 | -2.5

From PubChem BioAssay
